Measured values collected from several papers.
Protocols differ between the studies behind these lines.
Target: Beta-1 adrenergic receptor (ADRB1, Homo sapiens, UniProt P08588)

SMILES | test | conditions | measurement | result
Clc1ccc2c(C3CCN(CCc4c[nH]c5ccccc45)CC3)c[nH]c2c1 | ligand displacement, radioligand | 10 µM | inhibition | 84%
COCc1c(-c2cc3cc(C)cc(OC)c3s2)c2c(N)ncnn2c1CN1CCNC(=O)C1 | ligand displacement, radioligand | 10 µM | inhibition | 2%
O=C(Nc1cccnn1)N1CCN([C@@H]2CCOc3cc(C(F)(F)F)ccc32)CC1 | cell-free assay | 20 µM | inhibition | 27%
CC(C)N1CCC[C@H]1CNC(=O)c1cn(C2CCCC2)c(=O)c2c1c1ccccc1n2C | ligand displacement, radioligand | 10 µM | inhibition | 24%
c1ccc(C(NCCNC(c2ccccc2)c2ccccc2)c2ccccc2)cc1 | cell-free assay | 10 µM | inhibition | 31%
CN(CCN1CCC(OC(=O)Nc2ccccc2-c2ccccc2)CC1)C(=O)c1ccc(CN2CCC(C(N)=O)CC2)cc1 | ligand displacement, radioligand | 1 µM | inhibition | 14%
C[C@H](C(=O)N[C@H]1COc2ccccc2[C@@H]1S(C)(=O)=O)c1ccc(F)cc1 | cell-free assay | 10 µM | inhibition | 3%
Cc1c(N2CCNCC2)nc2ccc(Br)cc2c1C(=O)NC[C@H](CCC(=O)O)c1ccccc1Cl | ligand displacement | 10 µM | inhibition | 12.6%
Nc1ncc(-c2nc(N3CCOCC3)nc(N3CCOCC3)n2)c(C(F)F)n1 | cell-free assay, radioligand | 10 µM | remaining signal | 93.2%
Cn1cncc1[C@@](O)(COc1ccc(C#N)cc1-c1ccc(OC(F)(F)F)cc1)c1ccc(C#N)cc1 | ligand displacement | 10 µM | inhibition | -16.5%
COc1ccc(S(=O)(=O)N2CCCCC2)cc1C | ligand displacement, radioligand | 10 µM | inhibition | < 30%
